In ChEMBL document CHEMBL1821706, “Unprecedented citrinin trimer tricitinol B functions as a novel topoisomerase IIα inhibitor” (J Med Chem, 2011):
Activity calls are given as the source filed them. The rule behind the calls is not given here.

How the values were obtained:
HCT-116 [1] = assay: Induction of apoptosis in human HCT116 cells assessed as increase in cleaved caspase 3 levels after 24 hrs by Western blotting; type: functional, cell-based
Procedure, shortened: (§1)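 Cells (2×10^5/mL) were exposed to 2.5–10 μM for 24 h, then whole-cell lysates were made. Pro-/cleaved caspase-3, caspase-8, pro-/cleaved caspase-9, PARP (116 kDa full length, 85 kDa fragment) and Bid were probed by Western blot with ECL detection.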

KB = assay: Drug resistance index, ratio of IC50 for vincristine-resistant human KB cells to IC50 for human KB cells; type: functional
HeLa = assay: Selectivity ratio of IC50 for human HMEC cells to IC50 for HeLa cells
HL-60 [2] = assay: Induction of apoptosis in human HL60 cells assessed as Bid cleavage at 2.5 to 10 uM after 24 hrs by Western blotting; type: functional, cell-based; procedure, shortened: as §1
[3] = target: DNA topoisomerase 2-alpha (Homo sapiens) (UniProt P11388); assay: Inhibition of human topoisomerase 2alpha-mediated poststrand-passage DNA religation after 6 mins by agarose gel electrophoresis
Procedure, shortened: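 Topo II (6 units) with 0.25 μg supercoiled pBR322 in cleavage buffer with 1 mM APPNHP and 5 mM MgCl2. Cleavage/religation equilibrium set at 37 °C for 6 min. Compound added just before religation, which was started by a rapid shift from 37 to 55 °C for 5 min. SDS stop, then 1% agarose electrophoresis.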

HMEC [4] = assay: Selectivity ratio of IC50 for human HMEC cells to IC50 for PC3 cells
HL-60 [5] = assay: Induction of DNA damage in human HL60 cells assessed as increased histone H2AX expression after 1 hr by agarose gel electrophoresis; type: functional, cell-based
HL-60 [6] = assay: Induction of apoptosis in human HL60 cells assessed as DNA ladder formation at 10 uM after 1.5 to 24 hrs using Annexin-V/PI double-staining by flow cytometric analysis; type: functional, cell-based
Procedure, shortened: (§2)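 HL60 cells were treated with 2.5, 5.0, 7.5 or 10.0 μM for 24 h for DNA ladder analysis, representative of three experiments. Apoptotic fractions were measured after 2.5–10 μM for 24 h, or 10 μM over a time course, by Annexin/PI staining and flow cytometry (early plus late apoptotic cells), as mean ± SD of three experiments.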

HCT-116 [7] = assay: Induction of apoptosis in human HCT116 cells assessed as activation of caspase 9 at 2.5 to 10 uM after 24 hrs by Western blotting; type: functional, cell-based; procedure, shortened: as §1
HMEC [8] = assay: Selectivity ratio of IC50 for human HMEC cells to IC50 for BxPC3 cells
HMEC [9] = assay: Selectivity ratio of IC50 for human HMEC cells to IC50 for A549 cells
HCT-116 [10] = assay: Induction of apoptosis in human HCT116 cells assessed as increase in cleaved PARP levels after 24 hrs by Western blotting; type: functional, cell-based; procedure, shortened: as §1
HMEC [11] = assay: Selectivity ratio of IC50 for human HMEC cells to IC50 for Rh30 cells
[12] = target: DNA topoisomerase 2-alpha (Homo sapiens) (UniProt P11388); assay: Inhibition of human topoisomerase 2alpha-mediated relaxation of supercoiled pBR322 DNA after 30 mins by agarose gel electrophoresis
Procedure, shortened: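 Supercoiled pBR322 (0.25 μg) incubated with 0.75 unit topo IIα at 37 °C for 30 min. SDS stop. Supercoiled and relaxed forms resolved on 1% agarose/TAE, ethidium bromide stain.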

HMEC [13] = assay: Selectivity ratio of IC50 for human HMEC cells to IC50 for HL60 cells
HCT-116 [14] = assay: Cytotoxicity against human HCT116 cells after 72 hrs by SRB assay; type: functional, cell-based; settings: HCT-116, 72 h
Procedure, shortened: (§3)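 Adherent human tumour lines were seeded and exposed in triplicate to graded compound concentrations at 37 °C for 72 h. Growth was read by sulforhodamine B staining. IC50 (50% growth inhibition) was obtained by the Logit method from at least three independent experiments and reported as mean ± SD.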

HL-60 [15] = assay: Induction of apoptosis in human HL60 cells assessed as decrease in procaspase 3 expression after 24 hrs by Western blotting; type: functional, cell-based; procedure, shortened: as §1
HL-60 [16] = assay: Induction of apoptosis in human HL60 cells assessed as caspase 8 cleavage at 10 uM after 24 hrs by Western blotting preincubated for 2 hrs with 20 uM caspase 8 inhibitor Z-IETD-FMK; type: functional, cell-based
Procedure, shortened: (§4)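 HL60 cells were pretreated with 20 μM Z-IETD-FMK, Z-LEHD-FMK or Z-VAD-FMK, then cultured with 10 μM compound for 24 h. Cleaved PARP and caspases were probed by Western blot. Three independent experiments were run.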

HMEC [17] = assay: Selectivity ratio of IC50 for human HMEC cells to IC50 for SKOV3 cells
HCT-116 [18] = assay: Induction of apoptosis in human HCT116 cells assessed as Bid cleavage at 2.5 to 10 uM after 24 hrs by Western blotting; type: functional, cell-based; procedure, shortened: as §1
HL-60 [19] = assay: Induction of apoptosis in human HL60 cells assessed as activation of caspase 9 at 2.5 to 10 uM after 24 hrs by Western blotting; type: functional, cell-based; procedure, shortened: as §1
HCT-116 [20] = assay: Induction of apoptosis in human HCT116 cells assessed as decrease in procaspase 3 expression after 24 hrs by Western blotting; type: functional, cell-based; procedure, shortened: as §1
HCT-116 [21] = assay: Induction of apoptosis in human HCT116 cells assessed as accumulation at G0/G1 phase at 5 uM after 24 hrs using PI staining based flow cytometric analysis (reference value: 48.77%)
HL-60 [22] = assay: Induction of apoptosis in human HL60 cells assessed as PARP cleavage at 10 uM after 24 hrs by Western blotting preincubated for 2 hrs with 20 uM pancaspase inhibitor Z-VAD-FMK; type: functional, cell-based; procedure, shortened: as §4
HCT-116 [23] = assay: Induction of apoptosis in human HCT116 cells assessed as accumulation at G2/M phase at 5 uM after 24 hrs using PI staining based flow cytometric analysis (reference value: 24.23%)
HL-60 [24] = assay: Induction of apoptosis in human HL60 cells assessed as increase in cleaved caspase 3 levels after 24 hrs by Western blotting; type: functional, cell-based; procedure, shortened: as §1
HL-60 [25] = assay: Induction of apoptosis in human HL60 cells assessed as activation of caspase 8 at 2.5 to 10 uM after 24 hrs by Western blotting; type: functional, cell-based; procedure, shortened: as §1
[26] = target: DNA topoisomerase 2-alpha (Homo sapiens) (UniProt P11388); assay: Inhibition of human topoisomerase 2alpha-mediated prestrand-passage DNA religation after 6 mins by agarose gel electrophoresis
Procedure, shortened: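 Topo II (6 units) with 0.25 μg supercoiled pBR322 in cleavage buffer with 5 mM CaCl2; equilibrium at 37 °C for 6 min. Compound added just before religation. Cleavage complex trapped with EDTA, NaCl added to block recleavage, samples put on ice. Religation started with cold MgCl2 (8.5 mM final), stopped with SDS, then 1% agarose electrophoresis.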

HCT-116 [27] = assay: Induction of apoptosis in human HCT116 cells assessed as activation of caspase 8 at 2.5 to 10 uM after 24 hrs by Western blotting; type: functional, cell-based; procedure, shortened: as §1
HL-60 [28] = assay: Induction of apoptosis in human HL60 cells assessed as increase in cleaved PARP levels after 24 hrs by Western blotting; type: functional, cell-based; procedure, shortened: as §1
HMEC [29] = assay: Cytotoxicity against human HMEC cells after 72 hrs by MTT assay; type: cell-based
MCF7 = assay: Cytotoxicity against human MCF7 cells after 72 hrs by SRB assay; type: functional, cell-based; settings: MCF7, 72 h; procedure, shortened: as §3
HL-60 [30] = assay: Induction of apoptosis in human HL60 cells assessed as DNA ladder formation at 2.5 to 10 uM after 24 hrs using Annexin-V/PI double-staining by flow cytometric analysis; type: functional; procedure, shortened: as §2

Sequence of DNA topoisomerase 2-alpha (Homo sapiens) (P11388 whole entry): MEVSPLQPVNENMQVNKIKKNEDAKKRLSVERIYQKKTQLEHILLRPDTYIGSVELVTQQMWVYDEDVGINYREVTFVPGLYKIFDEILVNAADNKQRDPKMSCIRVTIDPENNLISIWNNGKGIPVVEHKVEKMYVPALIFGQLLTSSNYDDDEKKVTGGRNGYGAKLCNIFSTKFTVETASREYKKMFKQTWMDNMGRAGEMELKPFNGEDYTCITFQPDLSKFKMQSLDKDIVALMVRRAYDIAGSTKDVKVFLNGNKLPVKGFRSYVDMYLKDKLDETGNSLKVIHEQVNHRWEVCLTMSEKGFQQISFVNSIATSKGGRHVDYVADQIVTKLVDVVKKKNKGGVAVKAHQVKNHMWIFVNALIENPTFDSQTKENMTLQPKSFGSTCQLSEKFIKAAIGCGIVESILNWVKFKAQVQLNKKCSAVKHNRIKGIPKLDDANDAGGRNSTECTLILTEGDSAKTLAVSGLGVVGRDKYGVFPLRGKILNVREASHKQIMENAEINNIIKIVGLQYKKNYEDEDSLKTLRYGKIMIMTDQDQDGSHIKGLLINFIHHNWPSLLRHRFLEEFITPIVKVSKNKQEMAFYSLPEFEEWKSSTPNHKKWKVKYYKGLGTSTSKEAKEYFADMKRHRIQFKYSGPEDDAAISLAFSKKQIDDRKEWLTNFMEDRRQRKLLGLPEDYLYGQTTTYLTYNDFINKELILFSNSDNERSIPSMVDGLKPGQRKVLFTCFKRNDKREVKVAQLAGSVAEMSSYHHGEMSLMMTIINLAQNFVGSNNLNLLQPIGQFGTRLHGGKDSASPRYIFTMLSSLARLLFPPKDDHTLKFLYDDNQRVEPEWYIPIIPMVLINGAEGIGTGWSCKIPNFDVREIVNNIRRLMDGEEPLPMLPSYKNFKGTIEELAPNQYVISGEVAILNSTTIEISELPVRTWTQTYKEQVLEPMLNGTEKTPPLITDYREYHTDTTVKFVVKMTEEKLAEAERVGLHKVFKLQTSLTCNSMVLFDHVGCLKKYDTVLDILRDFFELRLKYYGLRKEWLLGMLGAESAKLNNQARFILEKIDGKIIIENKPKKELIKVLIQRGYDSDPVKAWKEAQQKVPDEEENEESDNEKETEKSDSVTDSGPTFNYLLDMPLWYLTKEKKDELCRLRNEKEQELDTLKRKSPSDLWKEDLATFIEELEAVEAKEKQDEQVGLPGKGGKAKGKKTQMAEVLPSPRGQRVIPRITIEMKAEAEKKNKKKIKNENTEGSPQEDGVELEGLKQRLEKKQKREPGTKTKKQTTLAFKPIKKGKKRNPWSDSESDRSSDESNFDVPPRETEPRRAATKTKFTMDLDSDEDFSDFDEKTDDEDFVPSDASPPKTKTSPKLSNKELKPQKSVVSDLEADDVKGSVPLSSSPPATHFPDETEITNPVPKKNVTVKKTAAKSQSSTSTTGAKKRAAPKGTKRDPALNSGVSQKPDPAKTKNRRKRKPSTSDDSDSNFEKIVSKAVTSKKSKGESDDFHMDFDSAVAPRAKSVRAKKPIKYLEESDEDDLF

COC1O[C@H](C)[C@@H](C)c2c(C)c3c(c(O)c21)[C@@H]1O[C@H](C)[C@@H](C)c2c(C)c(O)c([C@H]4O[C@H](C)[C@@H](C)c5c(C)c(O)cc(O)c54)c(c21)O3 (stereo partly drawn) [TRICITRINOL B]
Activity (HCT-116 [1]): Dose-dependent effect
Ratio IC50 (KB): 0.94
Ratio IC50 (HeLa): 2
Activity (HL-60 [2]): Active
inhibition [3]: Dose-dependent effect
Ratio IC50 (HMEC [4]): 2
Activity (HL-60 [5]): Dose-dependent effect
Activity (HL-60 [6]): Active
Activity (HCT-116 [7]): Active
Ratio IC50 (HMEC [8]): 2
Ratio IC50 (HMEC [9]): 2
Activity (HCT-116 [10]): Dose-dependent effect
Ratio IC50 (HMEC [11]): 2
inhibition [12]: Dose-dependent effect
Ratio IC50 (HMEC [13]): 2
IC50 (HCT-116 [14]): 4.82 µM
Activity (HL-60 [15]): Dose-dependent effect
Activity (HL-60 [16]): inactive
Ratio IC50 (HMEC [17]): 2
Activity (HCT-116 [18]): Active
Activity (HL-60 [19]): Active
Activity (HCT-116 [20]): Dose-dependent effect
Activity (HCT-116 [21]): 37.52%
Activity (HL-60 [22]): inactive
Activity (HCT-116 [23]): 42.06%
Activity (HL-60 [24]): Dose-dependent effect
Activity (HL-60 [25]): Active
inhibition [26]: Dose-dependent effect
Activity (HCT-116 [27]): Active
Activity (HL-60 [28]): Dose-dependent effect
IC50 (HMEC [29]): 7.89 µM
IC50 (MCF7): 5.76 µM
Activity (HL-60 [30]): 10%
